Measurements taken from ChEMBL document CHEMBL1157595, “Synthesis and biological evaluation of botulinum neurotoxin a protease inhibitors” (J Med Chem, 2010).
Calls of active or inactive are those of the source. The rule behind the calls is not given here.

Legend:
[1] = biological target: T1, Botulinum neurotoxin type A (Clostridium botulinum, UniProt P0DPI0); experiment: Inhibition of Clostridium botulinum toxin BoNT/A light chain by FRET assay
Outline: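 Recombinant BoNT/A light chain was assayed by FRET substrate cleavage in 50 mM HEPES–0.05% Tween, pH 7.4. Reactions were stopped with acetic acid (0.5% final), and cleaved substrate fluorescence was read at 485 nm after excitation at 398 nm.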

[2] = biological target: T2, Lethal factor (Bacillus anthracis, UniProt P15917); experiment: Inhibition of Bacillus anthracis anthrax lethal factor by FRET assay
T2 sequence (P15917 whole entry): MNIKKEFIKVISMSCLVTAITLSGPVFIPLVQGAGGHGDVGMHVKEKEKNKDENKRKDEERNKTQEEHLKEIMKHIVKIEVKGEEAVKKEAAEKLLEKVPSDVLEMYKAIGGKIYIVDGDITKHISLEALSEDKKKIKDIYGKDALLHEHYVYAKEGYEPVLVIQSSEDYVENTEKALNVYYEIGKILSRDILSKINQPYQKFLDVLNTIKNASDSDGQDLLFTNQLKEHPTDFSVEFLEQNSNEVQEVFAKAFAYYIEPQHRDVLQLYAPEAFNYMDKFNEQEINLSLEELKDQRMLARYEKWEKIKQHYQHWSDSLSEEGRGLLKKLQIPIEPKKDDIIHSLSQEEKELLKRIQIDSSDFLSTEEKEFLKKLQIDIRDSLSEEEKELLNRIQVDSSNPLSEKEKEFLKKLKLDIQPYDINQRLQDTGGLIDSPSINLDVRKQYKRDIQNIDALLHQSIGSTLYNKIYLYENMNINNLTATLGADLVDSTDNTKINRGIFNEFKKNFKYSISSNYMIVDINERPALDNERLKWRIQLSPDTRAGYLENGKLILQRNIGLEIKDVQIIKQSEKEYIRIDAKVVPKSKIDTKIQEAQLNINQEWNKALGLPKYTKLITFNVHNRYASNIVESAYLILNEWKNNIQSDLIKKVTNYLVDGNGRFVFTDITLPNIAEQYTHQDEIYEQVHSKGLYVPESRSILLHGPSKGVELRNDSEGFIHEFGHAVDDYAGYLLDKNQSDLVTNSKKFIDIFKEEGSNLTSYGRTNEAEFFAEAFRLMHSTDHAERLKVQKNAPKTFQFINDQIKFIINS

[3] = Selectivity ratio of IC50 for Bacillus anthracis anthrax lethal factor to IC50 for Clostridium botulinum toxin BoNT/A light chain
[4] = biological target: T1, Botulinum neurotoxin type A; experiment: Inhibition of Clostridium botulinum toxin BoNT/A light chain by HPLC-based assay
Outline: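 Secondary HPLC-based cleavage assay with recombinant BoNT/A light chain, used to confirm FRET data. Values are the average of two experiments with variation under 10%.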

[5] = biological target: T3, Botulinum neurotoxin type B (Clostridium botulinum) (UniProt P10844); experiment: Inhibition of Clostridium botulinum toxin BoNT/B
T3 sequence (whole entry): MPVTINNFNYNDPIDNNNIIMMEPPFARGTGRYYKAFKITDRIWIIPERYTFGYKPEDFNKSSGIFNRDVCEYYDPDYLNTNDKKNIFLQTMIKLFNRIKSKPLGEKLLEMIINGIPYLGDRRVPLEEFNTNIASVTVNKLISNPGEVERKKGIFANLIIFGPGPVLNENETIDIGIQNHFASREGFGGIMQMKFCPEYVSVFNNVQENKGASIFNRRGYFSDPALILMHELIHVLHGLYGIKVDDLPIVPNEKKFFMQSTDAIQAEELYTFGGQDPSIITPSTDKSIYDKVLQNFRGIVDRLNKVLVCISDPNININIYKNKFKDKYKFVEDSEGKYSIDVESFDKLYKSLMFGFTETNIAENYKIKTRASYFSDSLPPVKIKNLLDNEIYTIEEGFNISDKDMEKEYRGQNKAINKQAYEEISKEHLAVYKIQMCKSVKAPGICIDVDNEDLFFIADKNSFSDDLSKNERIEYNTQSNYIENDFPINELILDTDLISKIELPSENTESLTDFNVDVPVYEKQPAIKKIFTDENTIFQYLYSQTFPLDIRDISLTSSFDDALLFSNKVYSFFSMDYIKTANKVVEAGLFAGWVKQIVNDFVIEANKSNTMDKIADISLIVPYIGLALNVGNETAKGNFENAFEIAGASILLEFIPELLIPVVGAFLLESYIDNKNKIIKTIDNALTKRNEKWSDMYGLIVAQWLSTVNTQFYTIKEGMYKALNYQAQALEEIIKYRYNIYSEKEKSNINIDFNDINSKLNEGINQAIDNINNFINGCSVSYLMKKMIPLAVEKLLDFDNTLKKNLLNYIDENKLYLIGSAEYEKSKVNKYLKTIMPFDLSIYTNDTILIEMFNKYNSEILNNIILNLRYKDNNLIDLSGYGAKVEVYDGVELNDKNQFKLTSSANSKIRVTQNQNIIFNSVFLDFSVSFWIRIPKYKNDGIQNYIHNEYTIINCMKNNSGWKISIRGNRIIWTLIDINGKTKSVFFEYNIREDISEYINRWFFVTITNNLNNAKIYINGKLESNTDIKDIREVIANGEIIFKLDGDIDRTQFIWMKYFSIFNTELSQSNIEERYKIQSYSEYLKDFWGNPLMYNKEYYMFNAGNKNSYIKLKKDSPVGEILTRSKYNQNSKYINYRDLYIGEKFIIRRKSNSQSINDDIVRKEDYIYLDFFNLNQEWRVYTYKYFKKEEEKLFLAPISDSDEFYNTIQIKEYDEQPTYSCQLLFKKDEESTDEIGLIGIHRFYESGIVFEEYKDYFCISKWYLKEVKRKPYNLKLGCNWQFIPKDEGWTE

[6] = biological target: T4, Interstitial collagenase (Homo sapiens) (UniProt P03956); experiment: Inhibition of human MMP1
T4 sequence (whole entry): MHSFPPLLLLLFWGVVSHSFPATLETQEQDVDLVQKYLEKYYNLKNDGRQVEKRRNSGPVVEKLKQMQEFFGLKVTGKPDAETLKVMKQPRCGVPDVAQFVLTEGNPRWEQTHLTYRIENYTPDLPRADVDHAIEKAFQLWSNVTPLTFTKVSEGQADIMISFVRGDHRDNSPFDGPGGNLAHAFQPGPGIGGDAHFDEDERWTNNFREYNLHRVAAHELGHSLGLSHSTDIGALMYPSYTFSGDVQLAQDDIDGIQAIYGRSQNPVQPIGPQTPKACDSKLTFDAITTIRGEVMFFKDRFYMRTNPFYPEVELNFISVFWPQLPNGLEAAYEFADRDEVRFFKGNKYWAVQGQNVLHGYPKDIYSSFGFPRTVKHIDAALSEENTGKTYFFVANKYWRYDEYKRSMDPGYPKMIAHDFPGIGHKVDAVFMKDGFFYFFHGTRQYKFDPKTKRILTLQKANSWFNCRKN

[7] = biological target: Matrix metalloproteinase-9 (Homo sapiens) (UniProt P14780); experiment: Inhibition of human MMP9
Sequence of Matrix metalloproteinase-9 (Homo sapiens) (P14780 whole entry): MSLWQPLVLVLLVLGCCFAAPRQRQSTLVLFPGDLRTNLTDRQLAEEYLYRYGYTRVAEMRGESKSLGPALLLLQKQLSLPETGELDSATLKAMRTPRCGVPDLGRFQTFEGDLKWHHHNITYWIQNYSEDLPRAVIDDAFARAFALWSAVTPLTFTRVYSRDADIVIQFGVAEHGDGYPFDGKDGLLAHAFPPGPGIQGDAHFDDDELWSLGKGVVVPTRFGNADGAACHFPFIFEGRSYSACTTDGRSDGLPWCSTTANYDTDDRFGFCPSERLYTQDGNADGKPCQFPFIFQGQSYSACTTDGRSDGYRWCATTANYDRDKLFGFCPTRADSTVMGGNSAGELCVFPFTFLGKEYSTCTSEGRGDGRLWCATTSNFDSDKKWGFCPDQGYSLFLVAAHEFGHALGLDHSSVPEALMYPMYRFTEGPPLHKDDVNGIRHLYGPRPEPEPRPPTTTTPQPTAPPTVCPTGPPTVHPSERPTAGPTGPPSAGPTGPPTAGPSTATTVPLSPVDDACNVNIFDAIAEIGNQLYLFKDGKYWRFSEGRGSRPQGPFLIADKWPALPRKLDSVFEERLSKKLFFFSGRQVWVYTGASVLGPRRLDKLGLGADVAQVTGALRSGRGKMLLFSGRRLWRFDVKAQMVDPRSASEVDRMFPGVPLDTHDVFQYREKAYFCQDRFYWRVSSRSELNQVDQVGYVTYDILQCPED

[8] = biological target: T1, Botulinum neurotoxin type A; experiment: Inhibition of Clostridium botulinum toxin BoNT/A light chain
[9] = biological target: Botulinum neurotoxin type A (Clostridium botulinum) (UniProt P0DPI0); conditions: 20 uM
Sequence of Botulinum neurotoxin type A (Clostridium botulinum) (P0DPI0 2-448 limits assumed): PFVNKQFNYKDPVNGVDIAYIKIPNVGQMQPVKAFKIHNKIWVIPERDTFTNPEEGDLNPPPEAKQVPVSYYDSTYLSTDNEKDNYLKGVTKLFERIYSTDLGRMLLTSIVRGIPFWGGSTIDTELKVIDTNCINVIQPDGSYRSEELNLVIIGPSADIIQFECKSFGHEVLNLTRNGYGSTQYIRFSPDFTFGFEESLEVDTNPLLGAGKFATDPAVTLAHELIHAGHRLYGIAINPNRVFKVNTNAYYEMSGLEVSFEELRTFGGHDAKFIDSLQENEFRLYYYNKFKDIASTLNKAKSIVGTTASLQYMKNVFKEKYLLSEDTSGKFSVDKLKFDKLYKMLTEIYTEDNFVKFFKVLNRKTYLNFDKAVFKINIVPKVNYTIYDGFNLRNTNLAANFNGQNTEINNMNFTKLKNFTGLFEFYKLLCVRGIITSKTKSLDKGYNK

T1 sequence (P0DPI0 2-448 limits assumed): as above

Row | SMILES | IC50 [1] [µM] | IC50 [2] [µM] | IC50 [4] [µM] | further results
1 | OC1CN=C(c2ccc(Oc3ccc(-c4cc5ccc(C6=NCC(O)CN6)cc5[nH]4)cc3)cc2)NC1 (configuration not stated) | 7.3 | > 100 |  | Ratio IC50 [3]: 10
2 | c1cc(C2=NCCN2)ccc1Oc1ccc(-c2cc3ccc(C4=NCCN4)cc3[nH]2)cc1 | 12.5 | 43 | 9.4 | 
3 | N#Cc1ccc(Oc2ccc(-c3cc4ccc(C#N)cc4[nH]3)nc2)cc1 | > 100 | > 100 |  | 
4 | CN(C)CC/N=C(\N)c1ccc(Oc2ccc(-c3cc4ccc(/C(N)=N/CCN(C)C)cc4[nH]3)cc2)cc1 | 2.5 | 28 | 4.4 | Ratio IC50 [3]: 10; inhibition [5]: inactive; inhibition [6]: inactive; inhibition [7]: inactive
5 | Clc1ccc(Oc2ccc(-c3cc4ccc(C5=NCCN5)cc4[nH]3)cc2)c(Cl)c1 | > 25 | > 100 | 52 | 
6 | Clc1ccc2cc(-c3ccc(Oc4ccc(C5=NCCN5)cc4)cc3)[nH]c2c1 | > 100 | 51 |  | 
7 | c1cc(-c2cc3ccc(C4=NCCN4)cc3s2)ccc1C1=NCCN1 | 43 | > 100 |  | 
8 | c1cc(C2=NCCCN2)ccc1Oc1ccc(-c2nc3ccc(C4=NCCCN4)cc3[nH]2)cc1 | 28 |  | 41 | 
9 | NC(=O)c1ccc(Oc2ccc(-c3cc4ccc(C(N)=O)cc4[nH]3)cc2)cc1 | > 100 | > 100 |  | 
10 | N#Cc1ccc(Oc2ccc(-c3cc4ccc(C#N)cc4[nH]3)cc2)cc1 | > 100 |  |  | 
11 | c1cc(C2=NCCN2)ccc1Oc1ccc(-c2nc3ccc(C4=NCCN4)cc3[nH]2)cc1 | 24.5 |  |  | 
12 | c1cc(C2=NCCCN2)ccc1Oc1ccc(-c2cc3ccc(C4=NCCCN4)cc3s2)cc1 | 54 | > 100 |  | 
13 | c1cc(C2=NCCCN2)ccc1Oc1ccc(-c2cc3ccc(C4=NCCCN4)cc3[nH]2)nc1 | 67 | > 100 | > 100 | 
14 | c1cc(-c2cc3ccc(C4=NCCN4)cc3[nH]2)ccc1C1=NCCN1 | 20 | 49 |  | inhibition [5]: inactive; inhibition [6]: inactive; inhibition [7]: inactive
15 | c1cc(C2=NCCN2)ccc1Oc1ccc(-c2cc3ccc(C4=NCCN4)cc3s2)cc1 | 7.1 | 18 | 25 | 
16 | CCOc1ccc(C(Nc2cccnc2)c2cc(Cl)c3cccnc3c2O)cc1 (configuration not stated) |  |  |  | IC50 [8]: 0.5 µM
17 | c1cc(C2=NCCN2)ccc1Oc1ccc(-c2cc3ccc(C4=NCCN4)cc3[nH]2)nc1 | 69 | 55 | > 100 | 
18 | c1cc(-c2cc3ccc(C4=NCCCN4)cc3[nH]2)ccc1C1=NCCCN1 | > 100 | > 100 |  | 
19 | N#Cc1ccc(Oc2ccc(-c3cc4ccc(C5=NCCN5)cc4[nH]3)cc2)c(Cl)c1 | 30 | > 100 |  | 
20 | NCCCCCCCNCCCCCCCNC(=O)c1cc(CCC(=O)NO)c(CCC(O)(c2ccccc2)c2ccccc2)[nH]1 |  |  |  | IC50 [8]: < 1 µM; Ki [8]: 0.76 µM
21 | N#Cc1ccc(Oc2ccc(-c3cc4ccc(C#N)cc4[nH]3)cc2)c(Cl)c1 | > 100 |  |  | 
22 | c1cc(C2=NCCCN2)ccc1Oc1ccc(-c2cc3ccc(C4=NCCCN4)cc3[nH]2)cc1 | 21 | > 100 | 43 | 
23 | N#Cc1ccc(Oc2ccc(-c3cc4ccc(C(=N)N)cc4[nH]3)cc2)cc1 | > 25 | > 100 |  | 
24 | c1cc(-c2cc3ccc(C4=NCCCN4)cc3s2)ccc1C1=NCCCN1 | > 100 |  |  | 
25 | N=C(N)c1ccc(Oc2ccc(-c3cc4ccc(C(=N)N)cc4[nH]3)cc2)cc1 | 11 | 35 | 17 | inhibition [9]: 75%
